The test system of one assay is SiHa. In words: Cytotoxicity against human SiHa cells assessed as cell viability after 24 to 48 hrs by MTT assay. It counts as functional. In short, it runs like this: (§1)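 MTT viability assay in SiHa, HeLa (cervical), MCF-7 (breast) and IMR-32 (neuroblastoma) cells, treated with conjugates over 0.25 to 8 µM for 48 h.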
Assay [1] deals with MCF7. As to the kind of experiment: Cytotoxicity against human MCF7 cells assessed as cell viability after 24 to 48 hrs by MTT assay. It counts as functional. In short, it runs like this:
as §1

Assay [2] is described as follows: Cytotoxicity against human IMR32 cells assessed as cell viability after 24 to 48 hrs by MTT assay. It counts as functional, IMR-32. In short, it runs like this: as §1
Another assay has as its system HeLa. As to the kind of experiment: Cytotoxicity against human HeLa cells assessed as cell viability after 24 to 48 hrs by MTT assay. It counts as functional. The method, boiled down:
as §1

The subject of assay [3] is MCF7. In words: Cell cycle arrest in human MCF7 cells assessed as accumulation at G0 phase at 8 uM after 48 hrs (reference value: 3%). It counts as functional. The method, boiled down: (§2)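 MCF-7 breast cancer cells exposed 48 h to 4, 8, 16 or 32 µM; doxorubicin as positive control. Cell cycle phase distribution (G0, G1, S, G2/M) read as percentage of cells; G0 fraction taken as apoptotic cells.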

Assay [4] has as its system MCF7. As to the kind of experiment: Cell cycle arrest in human MCF7 cells assessed as accumulation at G0 phase at 16 uM after 48 hrs (reference value: 3%). It counts as functional. The method, boiled down:
as §2

In assay [5] the test system is MCF7. In words: Cell cycle arrest in human MCF7 cells assessed as accumulation at S phase at 8 uM after 48 hrs (reference value: 9%). It counts as functional. In short, it runs like this:
as §2

Assay [6] concerns MCF7. In words: Cell cycle arrest in human MCF7 cells assessed as accumulation at S phase at 16 uM after 48 hrs (reference value: 9%). The format is functional. In short, it runs like this:
as §2

Assay [7] deals with MCF7. In words: Cell cycle arrest in human MCF7 cells assessed as accumulation at G2/M phase at 8 uM after 48 hrs (reference value: 25%). The format is functional. In short, it runs like this: as §2
In assay [8] the test system is MCF7. As to the kind of experiment: Cell cycle arrest in human MCF7 cells assessed as accumulation at G0 phase at 4 uM after 48 hrs (reference value: 3%). It counts as functional. The method, boiled down: as §2
Assay [9] relates to MCF7. In words: Cell cycle arrest in human MCF7 cells assessed as accumulation at G2/M phase at 16 uM after 48 hrs (reference value: 25%). It counts as functional. The method, boiled down: as §2
In assay [10] the test system is MCF7. In words: Cell cycle arrest in human MCF7 cells assessed as accumulation at G0 phase at 32 uM after 48 hrs (reference value: 3%). The format is functional. The method, boiled down:
as §2

Assay [11] has as its system MCF7. In words: Cell cycle arrest in human MCF7 cells assessed as accumulation at G1 phase at 8 uM after 48 hrs (reference value: 63%). The format is functional. In short, it runs like this:
as §2

Assay [12] deals with MCF7. As to the kind of experiment: Cell cycle arrest in human MCF7 cells assessed as accumulation at G1 phase at 16 uM after 48 hrs (reference value: 63%). It counts as functional. In short, it runs like this: as §2
The subject of assay [13] is MCF7. In words: Cell cycle arrest in human MCF7 cells assessed as accumulation at G2/M phase at 4 uM after 48 hrs (reference value: 25%). It counts as functional. The method, boiled down: as §2
Assay [14] deals with MCF7. In words: Cell cycle arrest in human MCF7 cells assessed as accumulation at S phase at 32 uM after 48 hrs (reference value: 9%). The format is functional. The method, boiled down:
as §2

Assay [15] relates to MCF7. In words: Cell cycle arrest in human MCF7 cells assessed as accumulation at G1 phase at 32 uM after 48 hrs (reference value: 63%). The format is functional. In short, it runs like this:
as §2

Assay [16] has as its system MCF7. In words: Cell cycle arrest in human MCF7 cells assessed as accumulation at G1 phase at 4 uM after 48 hrs (reference value: 63%). It counts as functional. In short, it runs like this:
as §2

For assay [17], the system named is MCF7. As to the kind of experiment: Cell cycle arrest in human MCF7 cells assessed as accumulation at S phase at 4 uM after 48 hrs (reference value: 9%). The format is functional. In short, it runs like this:
as §2

Assay [18] relates to MCF7. As to the kind of experiment: Cell cycle arrest in human MCF7 cells assessed as accumulation at G2/M phase at 32 uM after 48 hrs (reference value: 25%). It counts as functional. In short, it runs like this:
as §2

Regarding `COc1cc(-c2cc(C(=O)N3CCN(C(=O)c4cccnc4Nc4ccccc4)CC3)nc3cc(-c4ccccc4)nn23)cc(OC)c1OC`, the Activity in the assay on SiHa amounted to 5.1 µM; with MCF7 [1] it was 6.93 µM; in [2], 7.25 µM; with HeLa, 2.99 µM.

On to `COc1ccc(-c2cc(C(=O)N3CCN(C(=O)c4cccnc4Nc4ccc(OC)c(OC)c4)CC3)nc3cc(-c4ccccc4)nn23)cc1`, for which the Activity in the assay with SiHa worked out at 3.73 µM; in the assay on MCF7 [1], 2.53 µM; in assay [2], 5.12 µM; in the assay with HeLa it was 5.87 µM.

For the compound `O=C(c1cc(-c2ccc(Cl)c(Cl)c2)n2nc(-c3ccccc3)cc2n1)N1CCN(C(=O)c2cccnc2Nc2ccc(F)cc2)CC1`, the Activity in the assay on SiHa was 5.27 µM; with MCF7 [1], 4.73 µM; in assay [2], 5.87 µM; in the assay on HeLa it was 4.27 µM.

`COc1ccc(Nc2ncccc2C(=O)N2CCN(C(=O)c3cc(-c4cc(OC)c(OC)c(OC)c4)n4nc(-c5ccccc5)cc4n3)CC2)cc1OC`: the Activity in the assay with SiHa worked out at 3.73 µM; with MCF7 [1], 4.24 µM; in [2], 5.75 µM; in the assay on HeLa, 6.08 µM.

As to `O=C(c1cc(-c2ccc(F)cc2)n2nc(-c3ccccc3)cc2n1)N1CCN(C(=O)c2cccnc2Nc2ccc(F)cc2)CC1`, the Activity with SiHa is 7.21 µM; in the assay on MCF7 [1] it was 3.34 µM; in [2], 5.62 µM; with HeLa it was 3.86 µM.

On to `COc1ccc(Nc2ncccc2C(=O)N2CCN(C(=O)c3cc(-c4ccc(OC)c(OC)c4)n4nc(-c5ccccc5)cc4n3)CC2)cc1OC`, for which the Activity with SiHa amounted to 5.93 µM; with MCF7 [1], 2.61 µM; in assay [2] it was 5.25 µM; in the assay on HeLa, 5.7 µM.

With `COc1cc(-c2cc(C(=O)N3CCN(C(=O)c4cccnc4Nc4ccc(F)cc4)CC3)nc3cc(-c4ccccc4)nn23)cc(OC)c1OC`, the Activity came out at 5.25 µM with SiHa, 6.28 µM in the assay with MCF7 [1], 5.75 µM in [2] and 2.57 µM in the assay on HeLa.

For `COc1ccc(-c2cc(C(=O)N3CCN(C(=O)c4cccnc4Nc4ccc(F)cc4)CC3)nc3cc(-c4ccccc4)nn23)cc1OC`, the Activity came out at 5.64 µM in the assay on SiHa, 7.02 µM in the assay with MCF7 [1], 5.87 µM in [2] and 3.16 µM in the assay on HeLa.

`COc1cc(Nc2ncccc2C(=O)N2CCN(C(=O)c3cc(-c4ccc(Cl)c(Cl)c4)n4nc(-c5ccccc5)cc4n3)CC2)cc(OC)c1OC`: the Activity amounted to 3.65 µM in the assay with SiHa, 5.38 µM in the assay with MCF7 [1], 5.62 µM in assay [2] and 4.52 µM in the assay with HeLa.

For the compound `COc1ccc(Nc2ncccc2C(=O)N2CCN(C(=O)c3cc(-c4ccc(F)cc4)n4nc(-c5ccccc5)cc4n3)CC2)cc1`, the Activity worked out at 4.56 µM in the assay with SiHa, 8.08 µM in the assay with MCF7 [1], 5.37 µM in [2] and 6.6 µM in the assay with HeLa.

Consider `COc1ccc(Nc2ncccc2C(=O)N2CCN(C(=O)c3cc(-c4ccc(OC)c(OC)c4)n4nc(-c5ccccc5)cc4n3)CC2)cc1`, for which the Activity in the assay on SiHa is 5.1 µM; with MCF7 [1], 2.85 µM; in [2], 5.87 µM; in the assay on HeLa, 4.62 µM.

`COc1ccc(-c2cc(C(=O)N3CCN(C(=O)c4cccnc4Nc4ccccc4)CC3)nc3cc(-c4ccccc4)nn23)cc1OC`: the Activity with SiHa amounted to 5.93 µM; in the assay on MCF7 [1], 6.12 µM; in [2], 6.5 µM; in the assay with HeLa, 2.88 µM.

Take `COc1cc(Nc2ncccc2C(=O)N2CCN(C(=O)c3cc(-c4ccc(F)cc4)n4nc(-c5ccccc5)cc4n3)CC2)cc(OC)c1OC`: the Activity with SiHa was 4.07 µM; in the assay on MCF7 [1], 7.59 µM; in [2], 5 µM; in the assay with HeLa, 4.31 µM.

As to `COc1ccc(Nc2ncccc2C(=O)N2CCN(C(=O)c3cc(-c4ccc(Cl)c(Cl)c4)n4nc(-c5ccccc5)cc4n3)CC2)cc1OC`, the Activity in the assay with SiHa is 3.73 µM; in the assay with MCF7 [1] it was 5.95 µM; in assay [2], 7.15 µM; in the assay with HeLa, 5.11 µM.

Regarding `O=C(c1cc(-c2ccc(Cl)c(Cl)c2)n2nc(-c3ccccc3)cc2n1)N1CCN(C(=O)c2cccnc2Nc2ccccc2)CC1`, the Activity in the assay on SiHa is 5.93 µM; with MCF7 [1], 5.3 µM; in assay [2] it was 7.87 µM; with HeLa it was 2.57 µM.

Take `COc1ccc(Nc2ncccc2C(=O)N2CCN(C(=O)c3cc(-c4cc(OC)c(OC)c(OC)c4)n4nc(-c5ccccc5)cc4n3)CC2)cc1`: the Activity in the assay with SiHa worked out at 3.87 µM; in the assay on MCF7 [1], 3.02 µM; in assay [2], 5.87 µM; with HeLa it was 2.85 µM.

Take `COc1ccc(Nc2ncccc2C(=O)N2CCN(C(=O)c3cc(-c4ccc(OC)cc4)n4nc(-c5ccccc5)cc4n3)CC2)cc1`: the Activity in the assay with SiHa turned out to be 4.36 µM; in the assay with MCF7 [1], 2.93 µM; in assay [2], 6.37 µM; in the assay with HeLa, 3.72 µM.

On to `COc1ccc(-c2cc(C(=O)N3CCN(C(=O)c4cccnc4Nc4cc(OC)c(OC)c(OC)c4)CC3)nc3cc(-c4ccccc4)nn23)cc1`, for which the Activity in the assay with SiHa is 6.08 µM; with MCF7 [1] it was 3.83 µM; in [2], 6.62 µM; in the assay on HeLa, 4.24 µM.

For `COc1ccc(Nc2ncccc2C(=O)N2CCN(C(=O)c3cc(-c4ccc(Cl)c(Cl)c4)n4nc(-c5ccccc5)cc4n3)CC2)cc1`, the Activity in the assay with SiHa turned out to be 3.92 µM; in the assay with MCF7 [1], 6.12 µM; in assay [2], 5 µM; in the assay with HeLa it was 2.64 µM.

Take `COc1ccc(-c2cc(C(=O)N3CCN(C(=O)c4cccnc4Nc4ccc(F)cc4)CC3)nc3cc(-c4ccccc4)nn23)cc1`: the Activity stood at 5.93 µM in the assay on SiHa, 4.97 µM in the assay on MCF7 [1], 5.87 µM in assay [2] and 3.79 µM in the assay on HeLa.

Turning to `COc1ccc(Nc2ncccc2C(=O)N2CCN(C(=O)c3cc(-c4ccc(F)cc4)n4nc(-c5ccccc5)cc4n3)CC2)cc1OC`, the Activity amounted to 6.62 µM in the assay with SiHa, 2.69 µM in the assay with MCF7 [1], 5.25 µM in assay [2] and 6.33 µM in the assay with HeLa.

On to `COc1ccc(-c2cc(C(=O)N3CCN(C(=O)c4cccnc4Nc4cc(OC)c(OC)c(OC)c4)CC3)nc3cc(-c4ccccc4)nn23)cc1OC`, for which the Activity in the assay with SiHa came out at 7.65 µM; with MCF7 [1] it was 7.34 µM; in assay [2], 4.88 µM; in the assay with HeLa, 4.24 µM.

Consider `COc1cccc2c1C(=O)c1c(O)c3c(c(O)c1C2=O)C[C@@](O)(C(=O)CO)C[C@@H]3O[C@H]1C[C@H](N)[C@H](O)[C@H](C)O1` [DOXORUBICIN], for which the Activity in the assay on SiHa came out at 3.93 µM; in the assay on MCF7 [1] it was 0.473 µM; in the assay with MCF7 [3], 4%; with MCF7 [4] it was 6%; in the assay with MCF7 [5], 9%; in the assay on MCF7 [6], 11%. The Activity turned out to be 50% in the assay with MCF7 [7]; 1% with MCF7 [8]; 49% with MCF7 [9]; 4.5 µM in [2]; 8% with MCF7 [10]; 1.25 µM in the assay on HeLa. Also, the Activity with MCF7 [11] amounted to 37%; with MCF7 [12] it was 34%; in the assay with MCF7 [13], 48%; in the assay on MCF7 [14], 10%; in the assay with MCF7 [15], 36%; in the assay with MCF7 [16], 44%. For the same compound, the Activity was 8% in the assay with MCF7 [17] and 46% in the assay on MCF7 [18].

Source of the values: ChEMBL document CHEMBL3784968, “Synthesis and mechanistic aspects of 2-anilinonicotinyl-pyrazolo[1,5-a]pyrimidine conjugates that regulate cell proliferation in MCF-7 cells via estrogen signaling” (2016).
